In experiment [1] the target is T1, Inhibitor of nuclear factor kappa-B kinase subunit beta (Homo sapiens) (UniProt O14920).
T1 sequence (whole entry): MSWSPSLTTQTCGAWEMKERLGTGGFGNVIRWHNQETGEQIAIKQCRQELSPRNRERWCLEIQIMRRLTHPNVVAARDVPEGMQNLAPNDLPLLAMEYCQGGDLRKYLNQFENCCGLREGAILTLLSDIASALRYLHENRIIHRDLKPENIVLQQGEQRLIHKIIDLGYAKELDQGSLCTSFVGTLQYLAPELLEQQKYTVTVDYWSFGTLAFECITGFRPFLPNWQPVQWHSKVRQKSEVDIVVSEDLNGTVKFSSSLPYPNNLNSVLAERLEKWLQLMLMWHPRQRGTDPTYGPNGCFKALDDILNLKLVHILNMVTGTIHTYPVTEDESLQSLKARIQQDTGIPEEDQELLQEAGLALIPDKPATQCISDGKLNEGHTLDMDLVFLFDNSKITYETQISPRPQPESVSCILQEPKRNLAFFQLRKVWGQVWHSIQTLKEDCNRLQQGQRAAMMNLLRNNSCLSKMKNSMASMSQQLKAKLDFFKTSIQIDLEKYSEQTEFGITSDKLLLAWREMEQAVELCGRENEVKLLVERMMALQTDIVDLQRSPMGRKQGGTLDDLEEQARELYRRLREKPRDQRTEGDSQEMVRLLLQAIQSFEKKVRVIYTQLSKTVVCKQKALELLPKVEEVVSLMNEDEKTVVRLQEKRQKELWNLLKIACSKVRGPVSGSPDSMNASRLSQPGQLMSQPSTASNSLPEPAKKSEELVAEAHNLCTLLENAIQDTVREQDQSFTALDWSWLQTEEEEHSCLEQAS
In words: Inhibition of GST-tagged human full length recombinant IKKbeta expressed in baculovirus expression system at 100 to 1000 nM by Z'-LYTE assay. The conditions noted are these: dose 100-1000 nM.

Experiment [2] addresses Vascular endothelial growth factor receptor 2 (Homo sapiens) (UniProt P35968). In words: Inhibition of His-tagged human recombinant VEGFR2 (789 to 1356 residues) expressed in baculovirus expression system at 100 to 1000 nM by Z'-LYTE assay. As to conditions: dose 100-1000 nM. Put shortly:
(§1)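 Z'-LYTE FRET kinase panel; phosphorylation of a reference peptide measured with ATP at each enzyme's Km. Compounds tested in 1% DMSO at 0.1 and/or 1 μM. Values are means of two independent experiments with standard deviations.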

Experiment [3] has as its target Epidermal growth factor receptor (Homo sapiens, UniProt P00533, C797S/L858R/T790M). Nature of the experiment: Inhibition of EGFR L858R/T790M/C797S triple mutant (unknown origin) using […] preincubated with enzyme and ATP at 10XKm for 3 hrs followed by substrate addition and measured after 1 hr by TR-FRET assay. (Time-resolved FRET reads energy transfer from a long-lived donor to a nearby acceptor.)

In experiment [4] the test system is Epidermal growth factor receptor (Homo sapiens), P00533 [L858R,T790M,C797S]. Nature of the experiment: Inhibition of EGFR L858R/T790M/C797S triple mutant (unknown origin) expressed in mouse Ba/F3 cells assessed as inhibition of EGF-stimulated receptor phosphorylation incubated for 4 hrs followed by EGF stimulation for 10 mins by western blot analysis. Type of experiment: cell-based. As to conditions: BaF3, dose 10-1000 nM, time 250.0 min. Put shortly:
(§2)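 Ba/F3 cells expressing EGFR L858R/T790M/C797S were treated for 4 h across increasing concentrations (DMSO ≤0.1%), then stimulated with 100 ng/ml EGF for 10 min. Lysates were immunoblotted for pEGFR (Tyr1068), EGFR and actin.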
In general terms: In western blotting, separated proteins are transferred to a membrane and probed.

The test system is the same in experiment [5]. In words: Inhibition of EGFR L858R/T790M/C797S triple mutant (unknown origin) expressed in mouse Ba/F3 cells assessed as inhibition of EGF-stimulated receptor phosphorylation at 500 nM incubated for 4 hrs followed by EGF stimulation for 10 mins by western blot analysis. It counts as cell-based. As to conditions: BaF3, time 250.0 min. Put shortly: as §2

Experiment [6] concerns the target T1, Inhibitor of nuclear factor kappa-B kinase subunit beta (Homo sapiens). Nature of the experiment: Inhibition of GST-tagged human full length recombinant IKKbeta expressed in baculovirus expression system at 1 uM by Z'-LYTE assay. The gist of the method: as §1

Active and inactive are the calls of the source. The calls are words filed in the database; no cut-off is given here.

Sequence of Epidermal growth factor receptor (Homo sapiens), P00533 [L858R,T790M,C797S] (P00533 whole entry T790M/C797S/L858R): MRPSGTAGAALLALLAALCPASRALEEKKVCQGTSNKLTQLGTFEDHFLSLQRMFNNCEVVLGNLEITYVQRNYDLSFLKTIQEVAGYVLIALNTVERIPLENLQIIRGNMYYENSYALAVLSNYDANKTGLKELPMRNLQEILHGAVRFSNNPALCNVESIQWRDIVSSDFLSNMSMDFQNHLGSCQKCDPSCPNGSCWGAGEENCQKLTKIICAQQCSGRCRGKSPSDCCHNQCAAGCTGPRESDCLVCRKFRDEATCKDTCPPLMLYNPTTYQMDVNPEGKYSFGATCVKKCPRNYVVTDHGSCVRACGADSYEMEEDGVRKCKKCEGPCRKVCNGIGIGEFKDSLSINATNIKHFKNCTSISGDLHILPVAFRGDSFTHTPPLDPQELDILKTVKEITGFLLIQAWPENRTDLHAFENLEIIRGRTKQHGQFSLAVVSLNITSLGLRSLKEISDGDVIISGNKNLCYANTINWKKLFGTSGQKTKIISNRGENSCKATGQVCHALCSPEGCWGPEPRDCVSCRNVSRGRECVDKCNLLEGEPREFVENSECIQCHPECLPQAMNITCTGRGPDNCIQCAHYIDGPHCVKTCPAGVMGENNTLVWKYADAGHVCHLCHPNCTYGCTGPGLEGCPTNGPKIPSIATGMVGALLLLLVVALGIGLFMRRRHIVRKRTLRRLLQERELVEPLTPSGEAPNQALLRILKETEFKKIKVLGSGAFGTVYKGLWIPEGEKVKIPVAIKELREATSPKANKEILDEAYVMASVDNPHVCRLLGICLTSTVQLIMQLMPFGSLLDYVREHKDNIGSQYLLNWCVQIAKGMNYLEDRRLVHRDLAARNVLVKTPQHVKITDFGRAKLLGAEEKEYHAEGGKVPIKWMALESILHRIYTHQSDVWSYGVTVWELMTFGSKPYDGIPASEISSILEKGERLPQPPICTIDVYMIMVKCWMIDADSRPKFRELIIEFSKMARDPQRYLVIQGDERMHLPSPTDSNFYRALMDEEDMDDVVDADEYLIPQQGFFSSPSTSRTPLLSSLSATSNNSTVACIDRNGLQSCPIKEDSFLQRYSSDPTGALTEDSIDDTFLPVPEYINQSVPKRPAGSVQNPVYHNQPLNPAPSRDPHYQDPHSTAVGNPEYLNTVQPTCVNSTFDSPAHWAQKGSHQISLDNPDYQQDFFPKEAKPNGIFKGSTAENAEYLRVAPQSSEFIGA
Sequence of Vascular endothelial growth factor receptor 2 (Homo sapiens) (P35968 whole entry, the tested form may be a part): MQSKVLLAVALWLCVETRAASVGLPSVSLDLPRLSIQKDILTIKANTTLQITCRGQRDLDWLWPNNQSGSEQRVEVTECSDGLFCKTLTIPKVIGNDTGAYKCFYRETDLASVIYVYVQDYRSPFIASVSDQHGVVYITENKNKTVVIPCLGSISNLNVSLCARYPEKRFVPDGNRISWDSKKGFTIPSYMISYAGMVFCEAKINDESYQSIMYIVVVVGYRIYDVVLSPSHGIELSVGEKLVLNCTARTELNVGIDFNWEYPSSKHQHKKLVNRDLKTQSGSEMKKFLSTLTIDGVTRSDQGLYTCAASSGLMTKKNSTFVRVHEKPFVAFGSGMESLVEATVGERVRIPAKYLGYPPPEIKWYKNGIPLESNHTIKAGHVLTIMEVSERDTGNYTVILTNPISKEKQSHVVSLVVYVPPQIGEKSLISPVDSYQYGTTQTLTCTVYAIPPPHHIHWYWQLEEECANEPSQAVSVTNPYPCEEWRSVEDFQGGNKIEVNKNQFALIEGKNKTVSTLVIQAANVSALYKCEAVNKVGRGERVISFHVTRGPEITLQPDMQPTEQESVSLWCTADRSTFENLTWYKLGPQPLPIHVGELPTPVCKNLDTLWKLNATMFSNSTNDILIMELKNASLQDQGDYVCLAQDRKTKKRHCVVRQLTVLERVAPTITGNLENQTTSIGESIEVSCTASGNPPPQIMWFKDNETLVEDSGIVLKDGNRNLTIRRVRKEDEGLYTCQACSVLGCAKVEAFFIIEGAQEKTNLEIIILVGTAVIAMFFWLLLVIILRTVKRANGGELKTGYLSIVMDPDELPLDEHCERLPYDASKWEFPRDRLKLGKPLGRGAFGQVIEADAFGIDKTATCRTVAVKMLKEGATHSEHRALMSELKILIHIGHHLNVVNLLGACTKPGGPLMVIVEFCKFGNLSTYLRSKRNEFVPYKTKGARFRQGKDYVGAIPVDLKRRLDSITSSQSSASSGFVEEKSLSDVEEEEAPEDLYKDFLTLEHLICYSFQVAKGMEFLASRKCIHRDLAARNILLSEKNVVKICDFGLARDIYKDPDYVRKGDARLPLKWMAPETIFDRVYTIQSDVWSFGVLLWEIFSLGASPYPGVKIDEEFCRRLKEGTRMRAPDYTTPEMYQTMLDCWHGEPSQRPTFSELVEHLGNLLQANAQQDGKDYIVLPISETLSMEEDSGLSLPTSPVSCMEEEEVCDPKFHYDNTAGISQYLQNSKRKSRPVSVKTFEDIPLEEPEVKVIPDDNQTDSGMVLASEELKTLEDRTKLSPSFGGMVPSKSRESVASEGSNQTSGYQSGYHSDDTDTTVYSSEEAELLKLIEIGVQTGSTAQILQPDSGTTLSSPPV
Sequence of Epidermal growth factor receptor (P00533 25-1210 T790M/C797S/L858R limits assumed): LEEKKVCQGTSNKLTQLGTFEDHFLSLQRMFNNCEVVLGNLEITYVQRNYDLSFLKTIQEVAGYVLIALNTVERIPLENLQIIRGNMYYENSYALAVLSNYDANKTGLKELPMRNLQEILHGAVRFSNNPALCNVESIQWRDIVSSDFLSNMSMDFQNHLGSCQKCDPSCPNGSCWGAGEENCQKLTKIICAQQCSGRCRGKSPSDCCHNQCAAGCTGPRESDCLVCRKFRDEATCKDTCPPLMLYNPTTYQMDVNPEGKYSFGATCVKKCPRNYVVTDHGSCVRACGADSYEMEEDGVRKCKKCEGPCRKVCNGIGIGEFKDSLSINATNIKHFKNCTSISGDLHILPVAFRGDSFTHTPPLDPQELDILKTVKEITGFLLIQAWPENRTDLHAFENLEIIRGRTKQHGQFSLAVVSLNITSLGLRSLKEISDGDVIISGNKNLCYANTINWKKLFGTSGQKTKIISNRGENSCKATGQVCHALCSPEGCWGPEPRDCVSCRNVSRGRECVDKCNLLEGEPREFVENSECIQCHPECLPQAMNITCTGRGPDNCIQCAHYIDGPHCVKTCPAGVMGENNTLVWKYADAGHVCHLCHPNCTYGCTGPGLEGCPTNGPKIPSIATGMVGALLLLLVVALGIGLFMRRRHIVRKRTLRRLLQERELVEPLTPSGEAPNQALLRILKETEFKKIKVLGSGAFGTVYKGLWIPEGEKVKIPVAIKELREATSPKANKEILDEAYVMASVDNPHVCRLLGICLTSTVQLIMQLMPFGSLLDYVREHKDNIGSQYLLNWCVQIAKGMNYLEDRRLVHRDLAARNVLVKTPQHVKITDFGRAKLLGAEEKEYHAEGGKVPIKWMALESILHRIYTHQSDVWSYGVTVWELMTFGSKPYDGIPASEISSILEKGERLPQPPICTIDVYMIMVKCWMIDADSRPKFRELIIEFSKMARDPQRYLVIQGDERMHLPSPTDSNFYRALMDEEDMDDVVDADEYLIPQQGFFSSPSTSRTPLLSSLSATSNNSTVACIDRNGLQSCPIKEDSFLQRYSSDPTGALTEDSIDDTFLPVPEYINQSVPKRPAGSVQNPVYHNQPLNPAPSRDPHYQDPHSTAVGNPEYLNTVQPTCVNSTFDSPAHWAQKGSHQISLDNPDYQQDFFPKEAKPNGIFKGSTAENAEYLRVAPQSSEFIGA

Regarding `C#CCNC(=O)c1cc(Nc2cc(C3CC3)[nH]n2)nc(N2CCN(Cc3ccc(S(=O)(=O)F)cc3)CC2)n1`, the inhibition result in experiment [1] and in experiment [2] was “inactive” in each case.

The compound `COc1cc(N2CCN(C(C)=O)CC2)ccc1Nc1ncc(Cl)c(Nc2ccc(NCc3ccc(S(=O)(=O)F)cc3)cc2)n1` displayed a half-maximal inhibitory concentration (IC50) in experiment [3] of 23 nM. In addition, the inhibition result in experiment [4] was “Dose-Dependent Effect”; in experiment [5] it was 100%; in experiment [6], less than 25%.

The inhibition is the percentage by which the read-out fell short of the control. Broadly, the IC50 is the concentration at which inhibition is half-maximal.

For the origin of these results see ChEMBL document CHEMBL4828755, “A sulfonyl fluoride derivative inhibits EGFRL858R/T790M/C797S by covalent modification of the catalytic lysine” (Eur J Med Chem, 2021).
